One data set relates to RWPE-1. Description: Cytotoxicity against human RWPE1 cells assessed as cell growth inhibition after 24 hrs by MTT assay. The conditions noted are these: RWPE-1, 24 h. Type of data set: cell-based. A digest of the protocol:
(§1)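 Cells seeded 24 h in RPMI 1640 + 10% FBS. RWPE-1 was kept in K-SFM with bovine pituitary extract and EGF. Cells then exposed to compounds for 24 h at 37 °C, 5% CO2, with DMSO vehicle and docetaxel as positive control. MTT added for 4 h, absorbance read at 570 nm. Triplicate runs, IC50 reported as mean of three experiments.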

Data set [1] has as its system PC-3M. Description: Antitumor activity against human PC3M-lluc-C6 cells xenografted in athymic Balb/c mouse assessed as decrease in tumor burden by measuring photon intensity at 15 mg/kg, ip measured on day 9 by bioluminescence method (reference value: 6.501 x 10^9 photons/s/cm2). In kind it is functional.
A short description of data set [2]: Toxicity in athymic Balb/c mouse assessed as body weight loss at 15 mg/kg, ip administered every 2 days for 18 days. As to conditions: in vivo. In kind it is organism-based. The procedure, abridged: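 Male athymic BALB/c-nu mice bearing subcutaneous PC3M-luc-C6 xenografts, n = 5 per group. Dosing was 15 mg/kg i.p. every 2 days for 18 days versus placebo and docetaxel 15 mg/kg groups. Body weight was recorded over the treatment period.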

The next data set deals with MCF7. The experiment in a line: Cytotoxicity against human MCF7 cells assessed as cell growth inhibition after 24 hrs by MTT assay. Type of data set: functional, cell-based. As to conditions: MCF7, 24 h. A digest of the protocol: as §1
The subject of data set [3] is PC-3M. The experiment in a line: Antitumor activity against human PC3M-lluc-C6 cells xenografted in athymic Balb/c mouse assessed as decrease in tumor burden by measuring photon intensity at 15 mg/kg, ip measured on day 18 by bioluminescence method (reference value: 2.332 x 10^10 photons/s/cm2). Type of data set: functional.
In the next data set the test system is DU-145. Description: Cytotoxicity against human DU145 cells assessed as cell growth inhibition after 24 hrs by MTT assay. In kind it is functional, cell-based. As to conditions: DU-145, 24 h. A digest of the protocol:
as §1

The test system of data set [4] is PC-3. Description: Cytotoxicity against human PC3 cells assessed as cell growth inhibition after 24 hrs by MTT assay. Type of data set: functional, cell-based. As to conditions: PC-3, 24 h. A digest of the protocol:
as §1

The next data set has as its system MDA-MB-231. Description: Cytotoxicity against human MDA-MB-231 cells assessed as cell growth inhibition after 24 hrs by MTT assay. Type of data set: functional, cell-based. The conditions noted are these: MDA-MB-231, 24 h. The procedure, abridged: as §1
Data set [5] concerns PC-3M. The experiment in a line: Antitumor activity against human PC3M-lluc-C6 cells xenografted in athymic Balb/c mouse assessed as tumor growth inhibition at 15 mg/kg, ip administered every 2 days measured on day 18. Type of data set: functional. The conditions noted are these: read-out: TGI.
In data set [6] the test system is PC-3. Description: Induction of morphological changes in human PC3 cells assessed as formation of massive cytoplasmic vacuoles at 1 uM after 12 hrs by confocal microscopic analysis. In kind it is functional, cell-based.
A further data set concerns HeLa. The experiment in a line: Cytotoxicity against human HeLa cells assessed as cell growth inhibition after 24 hrs by MTT assay. In kind it is functional, cell-based. The procedure, abridged:
as §1

The next data set has as its system K562. Description: Cytotoxicity against human K562 cells assessed as cell growth inhibition after 24 hrs by MTT assay. In kind it is functional, cell-based. The conditions noted are these: K562, 24 h. The procedure, abridged:
as §1

The test system of data set [7] is PC-3. The experiment in a line: Induction of autophagy in human PC3 cells transfected with mRFP-GFP-LC3 assessed as LC3 granulation of LC3 at 0.5 uM after 8 hrs by fluorescence microscopic analysis. Type of data set: functional, cell-based. The procedure, abridged:
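PC3 cells transfected with an mRFP-GFP-LC3 reporter plasmid, then treated 8 h with 1 μM test agent or 0.5 μM rapamycin (autophagy inducer). Imaged by confocal fluorescence microscopy: yellow puncta (overlapping red/green) scored as autophagosomes, red-only puncta as autolysosomes, since GFP is quenched in acidic lysosomes.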

Calls of active or inactive are those of the source. The calls are words filed in the database; no cut-off is given here.

On to `CC(=O)O[C@@]12CO[C@@H]1C[C@H](O)[C@@]1(C)C(=O)[C@H](O)C3=C(C)[C@@H](OC(=O)[C@H](O)[C@@H](NC(=O)OC(C)(C)C)c4ccccc4)C[C@@](O)([C@@H](OC(=O)c4ccccc4)[C@H]21)C3(C)C` [DOCETAXEL ANHYDROUS], for which the IC50 was determined as 1730 nM in the data set with RWPE-1; 22 nM in the data set with MCF7; 26 nM with DU-145; 13 nM in the data set on PC-3 [4]; 32 nM with MDA-MB-231; 61 nM in the data set with HeLa. In addition, in the data set with K562, the 50% inhibitory concentration (IC50) came out at 39 nM. Also, the values for the Activity (in the data set on PC-3M [1]; in [2]; in the data set with PC-3M [3]) were 3.513 ×10⁹ /s/cm2, 13.3 g and 1.92 ×10⁹ /s/cm2, respectively. The inhibition in vivo at 15 mg/kg in the data set with PC-3M [5] came to 92%. In addition, the result with PC-3 [6] was inactive.
`CO[C@H]1C[C@@H]2CC[C@@H](C)[C@@](O)(O2)C(=O)C(=O)N2CCCC[C@H]2C(=O)O[C@H]([C@H](C)C[C@@H]2CC[C@@H](O)[C@H](OC)C2)CC(=O)[C@H](C)/C=C(\C)[C@@H](O)[C@@H](OC)C(=O)[C@H](C)C[C@H](C)/C=C/C=C/C=C/1C`: the result in the data set with PC-3 [7] was Active.

Values taken from ChEMBL document CHEMBL4425094, “Novel Benzo[a]quinolizidine Analogs Induce Cancer Cell Death through Paraptosis and Apoptosis” (J Med Chem, 2016).
